# In the library only some 4.6% were active in any assay of this set; here they are far more common.
# GPR7 antagonist: antagonists of human GPR7 (neuropeptides B/W receptor 1); AID 1861; GPR7-expressing cells, fluorescence antagonist assay; 290,000 compounds, 1.1% hits; P48145; inhibition, % at 4.4 µM; in the data active = inhibition above about 16%, passing the limit was not always enough;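 note: cells stimulated with the agonist NPW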
# Target sequence (P48145 whole entry, looked up): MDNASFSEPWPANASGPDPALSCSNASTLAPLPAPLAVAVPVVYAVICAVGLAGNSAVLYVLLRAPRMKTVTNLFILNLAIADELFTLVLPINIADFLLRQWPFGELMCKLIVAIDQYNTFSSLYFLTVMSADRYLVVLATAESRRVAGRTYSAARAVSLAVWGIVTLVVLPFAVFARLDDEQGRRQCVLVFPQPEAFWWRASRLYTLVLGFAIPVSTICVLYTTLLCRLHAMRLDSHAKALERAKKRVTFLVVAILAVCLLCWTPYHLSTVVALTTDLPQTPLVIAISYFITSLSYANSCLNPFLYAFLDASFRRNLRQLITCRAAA
# CHO parental Ca: signal in parental CHO cells, OX1R antagonist counter-screen; inhibition, % at 5.6 µM; parental CHO-K1, ATP-induced calcium, Fluo-8 fluorescence; 330,000 compounds, 0.63% hits;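 active = inhibition above that plate's mean sample inhibition plus 3 SD, cut at about 26% in these data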
#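 Assay system – parental CHO cells · Reagent – ATP stimulus · Detection – intracellular calcium via Fluo-8 no-wash fluorescent dye · Evaluation – percent inhibition of ATP-evoked calcium rise, normalized to controls · Controls – ATP wells versus no-ATP DMSO wells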
# TAAR1 ag: agonists of human TAAR1; Q96RJ0; CHO RD-HGA16 TAAR1, Fluo-8 calcium fluorescence; vehicle wells 0%, saturating PEA agonist 100%; activation, % at 3 µM; 360,000 compounds, 0.99% hits; AID 624467;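 active = activation above the mean activation of all test compounds in the run plus 3 SD, cut at about 38% in these data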
# Target sequence (Q96RJ0 whole entry, looked up): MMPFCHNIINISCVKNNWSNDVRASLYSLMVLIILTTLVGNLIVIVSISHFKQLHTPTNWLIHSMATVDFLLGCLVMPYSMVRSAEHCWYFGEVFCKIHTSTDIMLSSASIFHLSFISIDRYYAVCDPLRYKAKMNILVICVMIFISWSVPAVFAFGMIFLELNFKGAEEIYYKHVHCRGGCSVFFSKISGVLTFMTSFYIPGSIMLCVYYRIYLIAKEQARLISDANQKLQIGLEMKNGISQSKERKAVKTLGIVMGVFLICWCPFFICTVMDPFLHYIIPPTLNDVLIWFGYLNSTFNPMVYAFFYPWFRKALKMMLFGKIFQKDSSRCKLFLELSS
#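 Assay system: CHO-derived RD-HGA16 cells with stable Gα16 and human TAAR1; timing: 17-24 h seeding, 75 min 37 °C dye, 30 min RT; read-out: % activation from peak over basal fluorescence ratio, DMSO-to-PEA scaled; measured by: kinetic Fluo-8 calcium fluorescence; benchmarks: low control DMSO, high control PEA (EC100); doses: 3 µM single concentration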
# OX1R antag-1: blocks the human orexin 1 receptor | inhibition, % at 5 µM | 330,000 compounds, 0.43% hits | CHO/OX1R cells, Fluo-8 calcium fluorescence, orexin A | O43613;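 active = inhibition above its plate's threshold, mean inhibition of all tested compounds on the plate plus 3 SD, cut at about 37% in these data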
# TAAR1 antag: antagonists of human TAAR1; inhibition, % at 3 µM; CHO RD-HGA16 TAAR1, Fluo-8 calcium fluorescence, antagonist; AID 624466; 360,000 compounds, 1.5% hits; Q96RJ0;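 active = inhibition above a per-plate cutoff, the mean inhibition of test compounds on that plate plus 3 SD, cut at about 49% in these data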
#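 Test system – hTAAR1-expressing CHO RD-HGA16 cells, Gα16-coupled · Also added – β-PEA at EC80 concentration, post-compound challenge · Compound – 3 µM, single point · Incubation – dye loading 75 min at 37 °C, then 30 min room temperature · Measured by – Fluo-8 intracellular calcium dye fluorescence, real-time kinetic reads · Benchmarks – vehicle and agonist controls · Replicates – singlicate, one well per test compound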
# OX1R antag-2: blocks the human orexin 1 receptor. OX1R-expressing cells, FRET antagonist read-out. inhibition, % at 6.6 µM. 330,000 compounds, 1.8% hits. AID 485270; in the data active = inhibition mostly above about 38%, no sharp cut-off; inactive = mostly below about 40%
# nonsel antag count: nonselective antagonist in TAAR1 antagonist counter-screen. inhibition, % at 3 µM. counterscreen cell line, calcium fluorescence, antagonist mode. shares compounds with TAAR1 antag. 2,400 compounds, 77% hits; in the data active = inhibition above about 22%;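 note: CHO-Ga16 host cells stimulated with ATP at an EC80 level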
# TAAR1 antag conf: confirmation of human TAAR1 antagonists. shares compounds with TAAR1 antag. TAAR1-expressing cells, fluorescence antagonist read-out. inhibition, % at 3 µM. 2,400 compounds, 40% hits; in the data active = inhibition above about 49%;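 note: CHO-Ga16 host cells challenged with agonist PEA near its EC80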
# Ga16 ag counter: nonselective Ga16 agonist in TAAR1 antagonist counter-screen | Ga16-expressing cells, calcium fluorescence, agonist counterscreen | activation, % at 3 µM | shares compounds with TAAR1 antag | AID 651953 | 2,400 compounds, 18% hits; in the data active = activation above about 12%
# TAAR1 ag count: counter-screen for human TAAR1 antagonists: TAAR1 agonists; shares compounds with TAAR1 antag; hTAAR1 cell line, fluorescence activation, agonist mode; activation, % at 3 µM; 2,400 compounds, 2% hits; AID 651955; in the data active = activation above about 37%;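 note: CHO cells stably expressing TAAR1 with calcium dye readout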
# Hits are given with their value; . = inactive; / = no result shown.
SMILES,GPR7 antagonist,CHO parental Ca,TAAR1 ag,OX1R antag-1,TAAR1 antag,OX1R antag-2,nonsel antag count,TAAR1 antag conf,Ga16 ag counter,TAAR1 ag count
Cc1ccc(/C=N/NC(=O)CSc2nnc(-c3ccc(Cl)cc3)n2-c2ccc(Cl)cc2)o1,.,.,.,.,56,.,22,52,.,.
CCc1ccccc1S(=O)(=O)Cc1ccc(C(=O)N2CCN(c3ccccn3)CC2)o1,.,.,.,.,51,.,25,.,.,.
Cc1csc2c(N3CCN(C(=O)NC(C)(C)C)CC3)ncnc12,.,.,.,.,.,.,/,/,/,/
Cc1ccc(-c2[nH]ncc2/C=N/n2c(COc3ccccc3)nc3ccccc3c2=O)cc1,.,.,.,.,65.8,.,33.1,52.7,.,.
COCCCNC(=O)N1c2ccccc2Sc2ccccc21,.,.,.,.,.,.,/,/,/,/
CCOc1ccc(C(CC(=O)O)NC(=O)C(c2ccccc2)c2ccccc2)cc1OC (stereo not drawn),/,.,.,.,63,.,.,.,.,.
COc1ccc(Cl)cc1NC(=O)CN(C)C(=O)c1ccc2c(c1)CC(c1ccccc1)OC2=O (stereo not drawn),/,.,.,.,65,.,33,53,12,.
NC(=O)CN1C(=O)NC2(CCCc3sccc32)C1=O (stereo not drawn),.,.,.,.,.,.,/,/,/,/
CC(C)(C)OC(=O)NCc1ccc(CNC(=O)c2[nH]cnc2C(=O)NCC(=O)OCc2ccccc2)cc1,.,.,.,.,92,.,49,66,12,.
Cc1cccc(C)c1NC(=O)C1(C)CSCC(=O)N1Cc1ccco1 (stereo not drawn),/,/,.,/,.,/,/,/,/,/
CCc1[nH]nc2c1C1(CCN(C(=O)OCc3ccccc3)CC1)C(C#N)=C(N)O2,.,.,.,.,63,.,34,57,16,.
COc1ccc(NC(=O)Nc2cccc3c2O[C@H](CN(C)C(=O)Nc2ccc4c(c2)OCO4)[C@@H](C)CN([C@H](C)CO)C3=O)cc1,/,.,.,.,65,.,33,53,.,.
O=C(N/N=C/C=C/c1ccccc1[N+](=O)[O-])c1cc(-c2ccccc2)n[nH]1,.,.,.,.,60.2,.,23.6,.,.,.
O=C(Nc1cccc(Cl)c1)N(Cc1nc2ccccc2c(=O)[nH]1)Cc1cccs1,.,.,.,.,51,.,30,.,.,.
O=C(Nc1cccc2cccnc12)c1csc([C@@H]2O[C@H](CO)[C@H](O)[C@H](O)[C@H]2O)n1,/,/,.,/,.,/,/,/,/,/
CC(C)(C)N(Cc1ccccc1)C(=O)COC(=O)/C=C/c1ccc2c(c1)OCO2,/,.,.,.,.,.,/,/,/,/
Cc1nn(-c2ccccc2)c(C)c1NC(=O)COC(=O)c1ccccc1,/,.,.,.,.,.,/,/,/,/
O=C(Cc1cccs1)Nc1cccc(-c2nc3cc4ccccc4cc3[nH]2)c1,.,.,.,.,74,.,34,.,.,.
Cn1c(=O)n(C)c2cc([N+](=O)[O-])c(N3CCN(S(=O)(=O)c4ccccc4)CC3)cc21,.,.,.,.,62,.,26,54,15,.
O=C(c1cc(-c2cccs2)nc2ccccc12)N1CCN(S(=O)(=O)c2ccccc2)CC1,.,.,.,.,.,.,/,/,/,/
Cc1cc(C)c(Cn2cnc(-c3ccc([N+](=O)[O-])cc3)c2)c(C)c1,.,.,.,.,.,.,/,/,/,/
CC1(C)C(=O)CC[C@@]2(C)[C@H]1CC[C@@]1(C)CC3=C(CC[C@@H]12)[C@@]1(C)CCC(=O)C(C)(C)[C@@H]1CC3,/,.,/,.,/,.,/,/,/,/
O=C(/C=C/c1cccc(F)c1)c1ccc(N2CCOCC2)cc1,.,.,.,.,.,.,/,/,/,/
COc1ccccc1N(CC(=O)Nc1cccnc1)S(=O)(=O)c1ccccc1,.,.,.,.,.,.,/,/,/,/
O=C(CC1CC1)Nc1ccc2c(c1)[C@@H]1C[C@H](CC(=O)NC3CCCC3)O[C@@H](CO)[C@@H]1O2,/,/,.,/,86,/,.,.,.,.
SMILES,GPR7 antagonist,CHO parental Ca,TAAR1 ag,OX1R antag-1,TAAR1 antag,OX1R antag-2,nonsel antag count,TAAR1 antag conf,Ga16 ag counter,TAAR1 ag count
O=C(Nc1ccc(-c2noc(CCc3ccccc3)n2)cc1)c1cccnc1,.,.,.,.,69,.,37,51,14,.
COc1cccc(NC(=O)CCS(=O)(=O)c2cccs2)c1,.,.,.,.,.,.,/,/,/,/
CCC1Oc2ccc(C)cc2N(CC(=O)NCC2COc3ccccc3O2)C1=O (stereo not drawn),.,.,.,.,67,.,24,49,.,.
O=C([C@H](Cc1ccccc1)NS(=O)(=O)c1ccc(Cl)cc1)N1CC[C@@]2(O)CCCC[C@H]2C1,.,.,.,.,56,.,24,.,.,.
N#Cc1c(N)n(Cc2ccccc2)c(=O)c2cc([N+](=O)[O-])ccc12,.,.,.,.,.,.,/,/,/,/
CC(C)(C)c1ccc(CNc2ccc([N+](=O)[O-])cn2)cc1,.,.,.,.,68,.,.,.,12,.
COc1ccc(CC(=O)OCC(=O)N2CCc3ccccc32)cc1OC,/,.,.,.,.,.,/,/,/,/
COc1ccc(-c2cc(C(=O)NCc3ccco3)c3ccccc3n2)c(OC)c1,.,.,.,.,.,.,/,/,/,/
COc1ncnc2c1ncn2CCCNCc1ccccn1,/,/,.,/,.,/,/,/,/,/
O=C(N[C@H](Cc1ccccc1)C(=O)N1CCCN(Cc2ccccc2F)CC1)[C@H]1O[C@@H](n2ccc(=O)[nH]c2=O)[C@H](O)[C@@H]1O,/,/,.,/,.,/,/,/,/,/
Clc1cccc(Cc2c(C3CCCCC3)nc3c4ccccc4ccn23)c1,/,/,.,/,.,/,/,/,/,/
O=C(Nc1cccnc1)c1cccc(S(=O)(=O)N2CCc3ccccc32)c1,.,.,.,.,.,.,/,/,/,/
C[C@@H]1ON(C)[C@H]2C[C@H]3c4[nH]c5c(-c6ccccc6)cccc5c4CCN3C[C@@H]12,/,/,.,/,.,/,/,/,/,/
COc1ccc([C@H]2CC(=O)C=C(c3ccc4c(c3)sc3ccccc34)C2)cc1,/,.,.,.,.,.,/,/,/,/
COc1ccc(-n2c(O)c(/C=N/NS(=O)(=O)c3ccc(C)cc3)c3ccccc3c2=O)cc1OC,.,.,.,.,.,.,/,/,/,/
CCOC(=O)c1c(C)[nH]c(C)c1C(=O)COC(=O)/C=C/c1cccc(Cl)c1,.,.,.,.,.,.,/,/,/,/
O=C(c1ccc(CS(=O)Cc2ccc(Cl)cc2)o1)N1CCN(c2ccc(F)cc2)CC1 (stereo not drawn),.,.,.,.,72,.,.,.,.,.
COc1ccc(OC2C(=O)N(CCc3ccc(OC)c(OC)c3)C2c2ccc3c(c2)OCO3)cc1 (stereo not drawn),.,.,.,.,57,.,22,.,.,.

# Screens as filed in PubChem BioAssay.
